In ChEMBL document CHEMBL3352454, “From mixed sigma-2 receptor/P-glycoprotein targeting agents to selective P-glycoprotein modulators: small structural changes address the mechanism of interaction at the efflux pump” (Eur J Med Chem, 2015):
Calls of active or inactive are those of the source. The rule behind the calls is not given here.

What was measured:
[1] = Inhibition of P-glycoprotein (unknown origin) expressed in MDCK cells assessed as reduction of calcein-AM transport after 30 mins by fluorescence assay; assay type: cell-based, Homo sapiens
Procedure, shortened: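 Confluent MDCK-MDR1 monolayers (50,000 cells/well, overnight) preincubated with compound (0.1–100 µM in medium) 30 min at 37 °C, then Calcein-AM added (2.5 µM final) for 30 min. Washed three times with ice-cold PBS; calcein fluorescence read at ex 485/em 535 nm versus untreated basal. EC50 from fit of % fluorescence increase versus log dose.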

MDCK = assay: Inhibition of P-glycoprotein (unknown origin) expressed in MDCK cells assessed as ATP depletion at 100 uM by bioluminescence ATP assay; assay type: cell-based; details: Homo sapiens
Procedure, shortened: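 MDCK-MDR1 cells (human MDR1-transfected) plated, incubated overnight at 37 °C, 5% CO2, then exposed to test compound in complete medium for 2 h at 37 °C. Cells lysed; ATP measured by firefly luciferase/D-luciferin luminescence after 10 min dark adaptation. Percentage ATP depletion reported at 100 μM.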

[2] = Displacement of [3H]DTG from rat liver sigma2 receptor at 10^-11 M by scintillation counting analysis in presence of pentazocine
[3] = target: Sigma non-opioid intracellular receptor 1 (Cavia porcellus, UniProt Q60492); assay: Displacement of [3H]-(+)-pentazocine from guinea pig brain sigma1 receptor by scintillation counting analysis
Chain of Sigma non-opioid intracellular receptor 1 (Q60492 whole entry): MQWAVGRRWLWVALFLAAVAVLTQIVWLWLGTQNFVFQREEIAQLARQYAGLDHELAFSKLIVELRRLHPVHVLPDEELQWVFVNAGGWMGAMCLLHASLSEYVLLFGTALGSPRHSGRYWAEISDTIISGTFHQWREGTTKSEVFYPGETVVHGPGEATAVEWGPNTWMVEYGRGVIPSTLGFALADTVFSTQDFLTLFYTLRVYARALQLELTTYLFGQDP

[4] = Displacement of [3H]DTG from rat liver sigma2 receptor by scintillation counting analysis in presence of pentazocine
[5] = target: Sigma non-opioid intracellular receptor 1 (Cavia porcellus) (UniProt Q60492); assay: Displacement of [3H]-(+)-pentazocine from guinea pig brain sigma1 receptor at […] by scintillation counting analysis
Chain of Sigma non-opioid intracellular receptor 1 (Cavia porcellus) (Q60492 whole entry): as above

SMILES | EC50 [1] | inhibition (MDCK) | inhibition [2] | Ki [3] | Ki [4] | inhibition [5]
COc1cc2c(cc1OC)CN(CCCC1CCCc3c(OC)cccc31)CC2 (stereo unspecified) | 1.15 µM | Active | 96% | – | – | –
COc1cc2c(cc1OC)CN(C(=O)CCCc1cn(-c3ccc(F)cc3)c3ccccc13)CC2 | 2.25 µM | Active | – | > 5 µM | > 10 µM | –
COc1cccc2c1CCCC2CCC(=O)N1CCC2(CC1)OCc1ccccc12 (stereo unspecified) | 5.42 µM | – | – | 0.26 µM | 3.21 µM | –
COc1cc2c(cc1OC)CN(CC(=O)NCc1cn(-c3ccc(F)cc3)c3ccccc13)CC2 | 0.92 µM | – | – | > 5 µM | 1.62 µM | –
COc1cc2c(cc1OC)CN(CC(=O)N[C@H]1CCCc3c(OC)cccc31)CC2 | 10 µM | – | – | > 5 µM | 1.76 µM | –
COc1cc2c(cc1OC)C(=O)N(CCCCc1cn(-c3ccc(F)cc3)c3ccccc13)CC2 | 2.34 µM | inactive | – | > 5 µM | > 10 µM | –
COc1cc2c(cc1OC)CN(CCCC(=O)n1c3ccccc3c3ccccc31)CC2 | 0.82 µM | Active | – | > 5 µM | > 10 µM | –
COc1cc2c(cc1OC)CN(CC(=O)N[C@@H]1CCCc3c(OC)cccc31)CC2 | 9.6 µM | – | – | > 5 µM | 1.95 µM | –
COc1cccc2c1CCCC2CCCN1CCC(C2CCCCC2)CC1 (stereo unspecified) | 1.92 µM | – | – | – | 0.0188 µM | –
COc1cc2c(cc1OC)C(=O)N(CCCCn1c3ccccc3c3ccccc31)CC2 | 1.91 µM | 30% | – | > 5 µM | > 10 µM | –
COc1cc2c(cc1OC)CN(C(=O)CCC1CCCc3c(OC)cccc31)CC2 (stereo unspecified) | 2.9 µM | Active | – | > 5 µM | > 10 µM | –
COc1cc2c(cc1OC)CN(CCCCc1cn(-c3ccc(F)cc3)c3ccccc13)CC2 | 0.21 µM | inactive | – | 1.39 µM | 0.00534 µM | –
COc1cccc2c1CCCC2CCC(=O)N1CCC(c2ccc(F)cc2)CC1 (stereo unspecified) | 26 µM | – | – | 2.93 µM | 6.52 µM | –
COc1cc2c(cc1OC)CN(CC/C=C1\CCCc3c(OC)cccc31)CC2 | 0.82 µM | – | – | – | – | –
COc1cccc2c1CCCC2CCC(=O)N1CCC(C2CCCCC2)CC1 (stereo unspecified) | 30.9 µM | – | – | > 5 µM | > 10 µM | –
COc1cccc2c1CCCC2CCCN1CCC2(CC1)OCc1ccccc12 (stereo unspecified) | 2.68 µM | – | – | – | 0.0406 µM | 76%
COc1cc2c(cc1OC)CN(CCCCn1c3ccccc3c3ccccc31)CC2 | 0.42 µM | Active | – | 2.19 µM | 4e-05 µM | –
COc1cc2c(cc1OC)CN(CC(=O)NC1CCCc3c(OC)cccc31)CC2 (racemic) | 10 µM | – | – | > 5 µM | 1.8 µM | –
COc1cccc2c1CCCC2CCCN1CCC(c2ccc(F)cc2)CC1 (stereo unspecified) | 1.98 µM | – | – | – | 0.0226 µM | 80%
